Legend:
[1] = Lipophilicity, log D of the compound by octanol/buffer shake flask method; type: physicochemical
[2] = Intrinsic clearance in human liver microsomes; type: ADME; details: read-out: CLH
[3] = AUC in rat at 1 mg/kg, iv; type: ADME, organism-based; set-up: dose 1 mg/kg, route intravenous; details: plasma
In short: (§1)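 Rat pharmacokinetics after a single IV dose of 1 mg/kg and an oral dose of 5 mg/kg. Reported parameters are AUC, t1/2, clearance, Vss and oral bioavailability.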

[4] = Half life in rat at 1 mg/kg, iv; type: ADME, organism-based; set-up: dose 1 mg/kg, route intravenous; details: in vivo; in short: as §1
[5] = Clearance in rat at 1 mg/kg, iv; type: ADME, organism-based; set-up: dose 1 mg/kg, route intravenous; details: in vivo; in short: as §1
[6] = Volume of distribution at steady state in rat at 1 mg/kg, iv; type: ADME, organism-based; set-up: dose 1 mg/kg, route intravenous; details: in vivo, read-out: Vdss; in short: as §1
[7] = AUC in rat at 5 mg/kg, po; type: ADME, organism-based; set-up: dose 5 mg/kg, route oral; details: plasma; in short: as §1
[8] = Oral bioavailability in rat at 5 mg/kg; type: ADME, organism-based; details: in vivo; in short: as §1
[9] = AUC in Sprague-Dawley rat at 3 mg/kg, po; type: ADME, organism-based; set-up: dose 3 mg/kg, route oral; details: plasma
In short: (§2)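 Male Sprague-Dawley rats, about 11 weeks old (300−400 g), singly housed with chow and water ad libitum. […] Urine was collected overnight predose and at 0−2, 2−4 and 4−7 h postdose for Na+ and K+, normalised to creatinine. Plasma drug was measured by LC-MS.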

[10] = AUC in Sprague-Dawley rat at 10 mg/kg, po; type: ADME, organism-based; set-up: dose 10 mg/kg, route oral; details: plasma; in short: as §2
[11] = AUC in Sprague-Dawley rat at 30 mg/kg, po; type: ADME, organism-based; set-up: dose 30 mg/kg, route oral; details: plasma; in short: as §2

SMILES	logD [1]	further results
COc1nc(C2=NN(c3ccc(C#N)c(C)n3)[C@@H](C3CCCC3)C2)ccc1C(N)=O	3.4	
CCOc1cc(C2=NN(c3ccc(C#N)c(C)c3)[C@@H](C3CCCC3)C2)ccc1C(=O)O	2.7	
COc1nc(C2=NN(c3ccc(C#N)c(C)n3)[C@@H](C3CCCC3)C2)ccc1C(=O)O	2	
CNC(=O)c1ccc(C2=NN(c3ccc(C#N)c(C)c3)[C@@H](C3CCCC3)C2)nc1OC	4.4	
COc1cc(C2=NN(c3ccc(C#N)c(Cl)c3)[C@@H](C3CCCC3)C2)ccc1C(=O)O	2.1	
CNC(=O)c1ccc(C2=NN(c3ccc(C#N)c(C)n3)[C@@H](C3CCCC3)C2)nc1OC	3.2	
CCOc1nc(C2=NN(c3ccc(C#N)c(C)c3)[C@@H](C3CCCC3)C2)ccc1C(=O)O	3	
CCOc1cc(C2=NN(c3ccc(C#N)c(Cl)c3)[C@@H](C3CCCC3)C2)ccc1C(=O)O	2.6	
COc1nc(C2=NN(c3ccc(C#N)c(C)n3)[C@@H](C(C)C)C2)ccc1C(=O)O	1.6	
Cc1nc(N2N=C(c3ccc(C(=O)O)cc3)C[C@@H]2C2CCCC2)ccc1C#N	2.6	
COc1nc(C2=NN(c3ccc(C#N)c(C)c3)[C@@H](C3CCCC3)C2)ccc1C(=O)Nc1nnn[nH]1	3.2	
COc1cc(C2=NN(c3ccc(C#N)c(C)n3)[C@@H](C3CCCC3)C2)ccc1C(=O)O	1.7	
COc1nc(C2=NN(c3ccc(C#N)c(C)c3)[C@@H](C3CCCC3)C2)ccc1C(=O)NS(C)(=O)=O	2.3	microsomal CLint [2]: 175 µL/min/mg
COc1nc(C2=NN(c3ccc(C#N)c(C)c3)[C@@H](C3CCCC3)C2)ccc1C(=O)N(C)C	3.5	
COc1nc(C2=NN(c3ccc(C#N)c(C)n3)[C@@H](C3CCCC3)C2)ccc1C(=O)NS(C)(=O)=O	1.9	
N#Cc1ccc(N2N=C3c4ccc(C(=O)O)cc4CC[C@@H]3[C@@H]2C2CCCC2)cc1Cl [PF-03882845]	3.5	
COc1nc(C2=NN(c3ccc(C#N)c(C)c3)[C@H](C3CCCC3)C2)ccc1C(=O)O	2.2	
COc1nc(C2=NN(c3ccc(C#N)c(Cl)c3)[C@@H](C3CCCC3)C2)ccc1C(=O)O	2.3	
COc1nc(C2=NN(c3ccc(C#N)c(C)n3)[C@@H](C3CCCC3)C2)ccc1C(=O)N(C)C	4.1	
COc1nc(C2=NN(c3ccc(C#N)c(C)c3)[C@@H](C3CCCC3)C2)ccc1C(N)=O	3.8	
COc1cc(C2=NN(c3ccc(C#N)c(C)c3)[C@@H](C3CCCC3)C2)ccc1C(=O)O	2.2	
COc1nc(C2=NN(c3ccc(C#N)c(C)c3)[C@@H](C3CCCC3)C2)ccc1C(=O)O	2.2	microsomal CLint [2]: < 14 µL/min/mg; AUC [3]: 494 ng·h/mL; half-life [4]: 2.3 h; clearance [5]: 33 mL/min/kg; Vd [6]: 3.1 L/kg; AUC [7]: 1320 ng·h/mL; bioavailability [8]: 54%; AUC [9]: 1170 ng·h/mL; AUC [10]: 9240 ng·h/mL; AUC [11]: 33600 ng·h/mL
